The source made the active and inactive calls. The calls are words filed in the database; no cut-off is given here. Residues, ends and D or L forms follow the SMILES beside them. *: point of attachment. Acetyl(5-fluorouracil-1-yl) = O=C(Cn1cc(F)c(=O)[nH]c1=O)*; X1 = O=C(CCC(=O)*)OCn1cc(F)c(=O)[nH]c1=O
What was measured:
[1] = tested on: Hydroxyapatite; assay: Binding affinity to bone mineral hydroxyapatite assessed as binding index after 24 hrs by UV-spectrophotometer analysis relative to 5-fluorouracil; design: concentration or dose not given beside the values
In short: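 Hydroxyapatite (25 mg/ml) added to 5 ml conjugate solutions at 500 µg/ml (C0). Sonicated 5 min, then held in a 37 °C water bath for […] or over 24 h. Unbound conjugate read by UV at 254 nm against an absorbance–concentration calibration line. Tetracycline as positive control. Binding index given as mean ± SD, n = 3.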

[2] = tested on: Hydroxyapatite; assay: Binding affinity to bone mineral hydroxyapatite assessed as binding index after 0.5 hrs by UV-spectrophotometer analysis relative to 5-fluorouracil; design: concentration or dose not given beside the values
[3] = tested on: MG-63; assay: Cytotoxicity against human MG63 cells after 3 days by MTT assay; assay type: functional, cell-based; conditions: MG-63, 72 h
In short: (§1)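 MG-63 or HeLa cells plated at 5×10³ cells/well. Exposed to conjugates at 1–64 µM (5-FU-equivalent), with or without human plasma, for 72 h under 5% CO₂. MTT then added for 2 h and absorbance read at 490 nm. Mean and SD of three independent experiments.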

[4] = species: Mus musculus; assay: Cmax in mouse; assay type: ADME, organism-based; conditions: in vivo
[5] = Prodrug activation in phosphate buffered saline at pH 7.4 assessed as 5-fluorouracil release after 5 days by RP-HPLC analysis; conditions: buffer, pH 7.4, 120 h
In short: (§2)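 Conjugates incubated at 37 °C in PBS pH 7.4 or in 50% (v/v in PBS) human plasma, with a little DMSO added for solubility. Released 5-FU measured by RP-HPLC at 1.0 mL/min, detection at 256 nm, 25 °C.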

[6] = tested on: Femur; assay: Biodistribution in po dosed mouse femur after 1 hr; assay type: ADME, organism-based; conditions: in vivo
In short: (§3)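 Mice dosed orally. At 1 h or 12 h, kidney, liver, femur and blood collected. Organs rinsed in cold saline, blotted, extracted with methanol, diluted and centrifuged before analysis. Mean and SD of three independent experiments.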

[7] = tested on: HeLa; assay: Cytotoxicity against human HeLa cells after 3 days by MTT assay in presence of 50% human plasma; assay type: functional, cell-based; in short: as §1
[8] = Apparent volume of distribution in mouse; assay type: ADME, organism-based; conditions: in vivo, read-out: Vz
[9] = tested on: Plasma; assay: Prodrug activation in 50% human plasma assessed as 5-fluorouracil release after 60 hrs by RP-HPLC analysis; assay type: cell-free; in short: as §2
[10] = Prodrug activation in phosphate buffered saline at pH 7.4 assessed as 5-fluorouracil release after 60 hrs by RP-HPLC analysis; conditions: buffer, pH 7.4, 60 h; in short: as §2
[11] = AUC in mouse; assay type: ADME, organism-based; conditions: plasma
[12] = Half life in mouse; assay type: ADME, organism-based; conditions: in vivo
[13] = tested on: Plasma; assay: Prodrug activation in 50% human plasma assessed as 5-fluorouracil release after 5 days by RP-HPLC analysis; assay type: cell-free; conditions: 120 h; in short: as §2
[14] = tested on: Femur; assay: Biodistribution in po dosed mouse femur after 12 hrs; assay type: ADME, organism-based; conditions: in vivo; in short: as §3
[15] = tested on: MG-63; assay: Cytotoxicity against human MG63 cells after 3 days by MTT assay in presence of 50% human plasma; assay type: functional, cell-based; in short: as §1
[16] = tested on: HeLa; assay: Cytotoxicity against human HeLa cells after 3 days by MTT assay; assay type: functional, cell-based; conditions: 72 h; in short: as §1

| Structure (SMILES) | Activity [1] | Activity [2] | IC50 [3] | Cmax [4] | Activity [5] | Drug uptake [6] | Activity [7] | Vd [8] | Activity [9] | Activity [10] | AUC [11] | half-life [12] | Activity [13] | Drug uptake [14] | Activity [15] | IC50 [16] |
| --- | --- | --- | --- | --- | --- | --- | --- | --- | --- | --- | --- | --- | --- | --- | --- | --- |
| O=C(O)C[C@H](NC(=O)[C@H](CC(=O)O)NC(=O)[C@H](CC(=O)O)NC(=O)[C@H](CC(=O)O)NC(=O)Cn1cc(F)c(=O)[nH]c1=O)C(=O)O ({Acetyl(5-fluorouracil-1-yl)}-DDDD-OH) | 40.2% | 14.3% |  |  |  |  |  |  |  |  |  |  |  |  |  |  |
| CN(C)[C@@H]1C(O)=C(C(N)=O)C(=O)[C@@]2(O)C(O)=C3C(=O)c4c(O)cccc4[C@@](C)(O)[C@H]3C[C@@H]12 | 56.2% | 24.1% |  |  |  |  |  |  |  |  |  |  |  |  |  |  |
| O=C(O)C[C@H](NC(=O)[C@H](CC(=O)O)NC(=O)[C@H](CC(=O)O)NC(=O)[C@H](CC(=O)O)NC(=O)[C@H](CC(=O)O)NC(=O)Cn1cc(F)c(=O)[nH]c1=O)C(=O)O ({Acetyl(5-fluorouracil-1-yl)}-DDDDD-OH) | 19.8% | 11.6% |  |  |  |  |  |  |  |  |  |  |  |  |  |  |
| O=C(O)C[C@H](NC(=O)[C@H](CC(=O)O)NC(=O)[C@H](CC(=O)O)NC(=O)[C@H](CC(=O)O)NC(=O)[C@H](CC(=O)O)NC(=O)[C@H](CC(=O)O)NC(=O)Cn1cc(F)c(=O)[nH]c1=O)C(=O)O ({Acetyl(5-fluorouracil-1-yl)}-DDDDDD-OH) | 62.7% | 31.4% | > 64 µM | 42400 µg/mL | 5% | Active | Active | 24.1 L/kg | 47.4% | 3.2% | 76600 ng·h/mL | 4.36 h | 60% | Active | Active | > 64 µM |
| O=C(O)C[C@H](NC(=O)[C@H](CC(=O)O)NC(=O)[C@H](CC(=O)O)NC(=O)[C@H](CC(=O)O)NC(=O)[C@H](CC(=O)O)NC(=O)CCC(=O)OCn1cc(F)c(=O)[nH]c1=O)C(=O)O (X1-DDDDD-OH) | 25.5% | 13.4% |  |  |  |  |  |  |  |  |  |  |  |  |  |  |
| O=C(O)C[C@H](NC(=O)[C@H](CC(=O)O)NC(=O)[C@H](CC(=O)O)NC(=O)[C@H](CC(=O)O)NC(=O)CCC(=O)OCn1cc(F)c(=O)[nH]c1=O)C(=O)O (X1-DDDD-OH) | 42.5% | 16.6% |  |  |  |  |  |  |  |  |  |  |  |  |  |  |
| O=C(O)C[C@H](NC(=O)[C@H](CC(=O)O)NC(=O)[C@H](CC(=O)O)NC(=O)[C@H](CC(=O)O)NC(=O)[C@H](CC(=O)O)NC(=O)[C@H](CC(=O)O)NC(=O)CCC(=O)OCn1cc(F)c(=O)[nH]c1=O)C(=O)O (X1-DDDDDD-OH) | 69.7% | 37.8% | > 64 µM | 51100 µg/mL |  | Active | Active | 32.2 L/kg | 60.3% |  | 90100 ng·h/mL | 6.75 h | 80% | Active | Active | > 64 µM |
| O=c1[nH]cc(F)c(=O)[nH]1 [FLUOROURACIL] | 0% | 0% | 8 µM |  |  | Active |  | 24.1 L/kg |  |  | 76600 ng·h/mL | 4.36 h |  | Active |  | 4 µM |

— ChEMBL document CHEMBL1795218, “Selective bone targeting 5-fluorouracil prodrugs: synthesis and preliminary biological evaluation” (Bioorg Med Chem, 2011)
